Data: ChEMBL document CHEMBL5653631, “A Potent and Selective ULK1 Inhibitor Suppresses Autophagy and Sensitizes Cancer Cells to Nutrient Stress” (iScience, 2018)
Calls of active or inactive are those of the source. The calls are words filed in the database; no cut-off is given here.

Tests used:
[1] = molecular target: ALK tyrosine kinase receptor (Homo sapiens) (UniProt Q9UM73); assay: Inhibition of human recombinant ALK at 500 nM related to control ULK1
Summary of the method: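 Panel of 327 recombinant human kinases, each assayed in vitro by radiometric activity assay in duplicate at a single inhibitor concentration per compound, chosen with reference to its ULK1 inhibition. Activity remaining was expressed as percent of vehicle control, and percent inhibition was calculated as 100 minus percent activity remaining.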

[2] = molecular target: Serine/threonine-protein kinase SIK3 (Homo sapiens) (UniProt Q9Y2K2); assay: Inhibition of human recombinant QSK at 500 nM related to control ULK1
[3] = molecular target: Mitogen-activated protein kinase 14 (Homo sapiens) (UniProt Q16539); assay: Inhibition of human recombinant p38alpha at 500 nM in presence of ATP by radiometric assay relative to control
Chain of Mitogen-activated protein kinase 14 (Homo sapiens) (Q16539 whole entry): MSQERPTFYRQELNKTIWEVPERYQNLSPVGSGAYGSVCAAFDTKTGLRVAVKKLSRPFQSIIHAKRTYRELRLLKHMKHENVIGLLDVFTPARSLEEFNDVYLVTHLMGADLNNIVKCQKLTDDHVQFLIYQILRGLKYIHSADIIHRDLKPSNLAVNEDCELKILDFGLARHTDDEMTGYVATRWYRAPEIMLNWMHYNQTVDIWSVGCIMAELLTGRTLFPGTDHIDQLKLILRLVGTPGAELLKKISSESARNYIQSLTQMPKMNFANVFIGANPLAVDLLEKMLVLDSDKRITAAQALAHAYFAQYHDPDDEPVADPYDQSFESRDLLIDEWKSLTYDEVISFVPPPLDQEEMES

[4] = molecular target: Protein kinase C gamma type (Homo sapiens) (UniProt P05129); assay: Inhibition of human recombinant PKCg at 15 nM in presence of ATP by radiometric assay relative to control
[5] = molecular target: Cyclin-dependent kinase-like 3 (Homo sapiens) (UniProt Q8IVW4); assay: Inhibition of human recombinant CDKL3 at 15 nM in presence of ATP by radiometric assay relative to control
Chain of Cyclin-dependent kinase-like 3 (Homo sapiens) (Q8IVW4 whole entry, looked up): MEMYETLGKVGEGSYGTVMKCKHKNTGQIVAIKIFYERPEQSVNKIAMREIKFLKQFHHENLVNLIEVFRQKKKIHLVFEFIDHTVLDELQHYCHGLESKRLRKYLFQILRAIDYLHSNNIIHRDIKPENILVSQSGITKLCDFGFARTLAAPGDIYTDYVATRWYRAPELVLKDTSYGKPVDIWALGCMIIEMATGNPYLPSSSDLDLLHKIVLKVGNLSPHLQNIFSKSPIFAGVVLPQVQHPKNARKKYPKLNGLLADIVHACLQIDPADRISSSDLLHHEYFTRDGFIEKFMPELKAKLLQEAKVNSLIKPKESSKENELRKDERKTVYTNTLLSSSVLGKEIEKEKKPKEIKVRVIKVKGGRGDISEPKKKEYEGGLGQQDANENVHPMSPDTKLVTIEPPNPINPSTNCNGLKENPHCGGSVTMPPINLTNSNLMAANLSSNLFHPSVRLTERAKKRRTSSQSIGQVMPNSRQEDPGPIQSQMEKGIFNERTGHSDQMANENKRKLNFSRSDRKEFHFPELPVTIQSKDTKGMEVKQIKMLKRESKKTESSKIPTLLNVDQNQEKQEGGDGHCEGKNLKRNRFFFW

[6] = molecular target: eIF-2-alpha kinase GCN2 (Homo sapiens) (UniProt Q9P2K8); assay: Inhibition of human recombinant GCN2 at 15 nM in presence of ATP by radiometric assay relative to control
[7] = molecular target: Dual specificity protein kinase CLK3 (Homo sapiens) (UniProt P49761); assay: Inhibition of human recombinant CLK3 at 15 nM in presence of ATP by radiometric assay relative to control
Chain of Dual specificity protein kinase CLK3 (Homo sapiens) (P49761 whole entry, looked up): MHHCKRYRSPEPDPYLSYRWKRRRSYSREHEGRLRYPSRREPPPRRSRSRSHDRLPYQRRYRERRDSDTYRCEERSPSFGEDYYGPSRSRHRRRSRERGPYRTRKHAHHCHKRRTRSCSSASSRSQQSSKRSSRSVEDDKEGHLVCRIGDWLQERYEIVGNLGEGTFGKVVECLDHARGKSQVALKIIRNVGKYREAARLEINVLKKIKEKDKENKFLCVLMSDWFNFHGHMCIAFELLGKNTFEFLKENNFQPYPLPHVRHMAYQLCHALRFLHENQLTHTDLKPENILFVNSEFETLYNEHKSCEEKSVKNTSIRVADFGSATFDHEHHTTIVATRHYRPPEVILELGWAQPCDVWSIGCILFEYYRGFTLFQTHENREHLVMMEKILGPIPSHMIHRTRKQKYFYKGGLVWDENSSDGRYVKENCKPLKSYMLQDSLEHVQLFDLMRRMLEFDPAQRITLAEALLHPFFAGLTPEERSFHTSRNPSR

[8] = molecular target: Serine/threonine-protein kinase NIM1 (Homo sapiens) (UniProt Q8IY84); assay: Inhibition of human recombinant NIM1 at 15 nM in presence of ATP by radiometric assay relative to control
Chain of Serine/threonine-protein kinase NIM1 (Homo sapiens) (Q8IY84 whole entry): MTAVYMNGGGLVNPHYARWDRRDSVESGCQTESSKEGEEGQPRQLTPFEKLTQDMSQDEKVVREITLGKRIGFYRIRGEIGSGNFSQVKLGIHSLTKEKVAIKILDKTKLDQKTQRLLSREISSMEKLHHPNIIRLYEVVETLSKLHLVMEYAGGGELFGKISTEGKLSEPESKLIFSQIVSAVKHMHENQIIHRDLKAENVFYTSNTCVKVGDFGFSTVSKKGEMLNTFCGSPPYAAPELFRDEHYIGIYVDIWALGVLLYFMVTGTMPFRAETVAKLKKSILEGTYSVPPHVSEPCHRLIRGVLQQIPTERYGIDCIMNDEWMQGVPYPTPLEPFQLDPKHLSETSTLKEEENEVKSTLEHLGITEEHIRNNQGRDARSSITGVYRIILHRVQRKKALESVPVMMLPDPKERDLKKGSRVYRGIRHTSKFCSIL

[9] = molecular target: T1, Tyrosine-protein kinase Mer (Homo sapiens) (UniProt Q12866); assay: Inhibition of human recombinant MER at 15 nM in presence of ATP by radiometric assay relative to control
T1 sequence (whole entry): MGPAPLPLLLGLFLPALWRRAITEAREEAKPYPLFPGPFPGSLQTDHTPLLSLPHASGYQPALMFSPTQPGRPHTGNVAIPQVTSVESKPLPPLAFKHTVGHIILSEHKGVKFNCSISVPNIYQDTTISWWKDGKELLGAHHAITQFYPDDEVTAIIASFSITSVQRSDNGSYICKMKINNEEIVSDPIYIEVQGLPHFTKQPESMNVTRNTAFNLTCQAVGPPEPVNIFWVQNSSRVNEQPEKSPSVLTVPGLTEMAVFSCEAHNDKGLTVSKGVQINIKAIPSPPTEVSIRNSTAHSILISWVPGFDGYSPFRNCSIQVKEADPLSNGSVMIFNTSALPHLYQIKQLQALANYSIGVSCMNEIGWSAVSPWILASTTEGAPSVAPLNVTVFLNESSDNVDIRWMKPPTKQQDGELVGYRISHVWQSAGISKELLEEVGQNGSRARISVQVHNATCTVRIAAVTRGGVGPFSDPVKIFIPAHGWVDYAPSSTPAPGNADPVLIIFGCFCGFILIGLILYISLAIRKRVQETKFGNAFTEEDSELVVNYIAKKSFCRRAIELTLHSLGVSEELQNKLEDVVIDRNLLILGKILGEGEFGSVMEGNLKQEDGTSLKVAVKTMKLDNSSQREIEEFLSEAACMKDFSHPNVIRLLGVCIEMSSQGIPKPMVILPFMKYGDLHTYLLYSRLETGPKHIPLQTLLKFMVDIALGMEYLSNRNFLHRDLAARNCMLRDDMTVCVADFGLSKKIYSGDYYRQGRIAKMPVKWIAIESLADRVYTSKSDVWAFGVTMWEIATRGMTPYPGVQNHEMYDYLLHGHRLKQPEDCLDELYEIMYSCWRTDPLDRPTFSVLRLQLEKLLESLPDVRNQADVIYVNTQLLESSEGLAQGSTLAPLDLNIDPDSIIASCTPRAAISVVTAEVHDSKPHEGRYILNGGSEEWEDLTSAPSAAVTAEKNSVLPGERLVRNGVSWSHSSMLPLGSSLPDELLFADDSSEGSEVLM

[10] = molecular target: Tyrosine-protein kinase ABL2 (Homo sapiens) (UniProt P42684); assay: Inhibition of human recombinant ABL2 at 40 nM in presence of ATP by radiometric assay relative to control
Chain of Tyrosine-protein kinase ABL2 (Homo sapiens) (P42684 whole entry): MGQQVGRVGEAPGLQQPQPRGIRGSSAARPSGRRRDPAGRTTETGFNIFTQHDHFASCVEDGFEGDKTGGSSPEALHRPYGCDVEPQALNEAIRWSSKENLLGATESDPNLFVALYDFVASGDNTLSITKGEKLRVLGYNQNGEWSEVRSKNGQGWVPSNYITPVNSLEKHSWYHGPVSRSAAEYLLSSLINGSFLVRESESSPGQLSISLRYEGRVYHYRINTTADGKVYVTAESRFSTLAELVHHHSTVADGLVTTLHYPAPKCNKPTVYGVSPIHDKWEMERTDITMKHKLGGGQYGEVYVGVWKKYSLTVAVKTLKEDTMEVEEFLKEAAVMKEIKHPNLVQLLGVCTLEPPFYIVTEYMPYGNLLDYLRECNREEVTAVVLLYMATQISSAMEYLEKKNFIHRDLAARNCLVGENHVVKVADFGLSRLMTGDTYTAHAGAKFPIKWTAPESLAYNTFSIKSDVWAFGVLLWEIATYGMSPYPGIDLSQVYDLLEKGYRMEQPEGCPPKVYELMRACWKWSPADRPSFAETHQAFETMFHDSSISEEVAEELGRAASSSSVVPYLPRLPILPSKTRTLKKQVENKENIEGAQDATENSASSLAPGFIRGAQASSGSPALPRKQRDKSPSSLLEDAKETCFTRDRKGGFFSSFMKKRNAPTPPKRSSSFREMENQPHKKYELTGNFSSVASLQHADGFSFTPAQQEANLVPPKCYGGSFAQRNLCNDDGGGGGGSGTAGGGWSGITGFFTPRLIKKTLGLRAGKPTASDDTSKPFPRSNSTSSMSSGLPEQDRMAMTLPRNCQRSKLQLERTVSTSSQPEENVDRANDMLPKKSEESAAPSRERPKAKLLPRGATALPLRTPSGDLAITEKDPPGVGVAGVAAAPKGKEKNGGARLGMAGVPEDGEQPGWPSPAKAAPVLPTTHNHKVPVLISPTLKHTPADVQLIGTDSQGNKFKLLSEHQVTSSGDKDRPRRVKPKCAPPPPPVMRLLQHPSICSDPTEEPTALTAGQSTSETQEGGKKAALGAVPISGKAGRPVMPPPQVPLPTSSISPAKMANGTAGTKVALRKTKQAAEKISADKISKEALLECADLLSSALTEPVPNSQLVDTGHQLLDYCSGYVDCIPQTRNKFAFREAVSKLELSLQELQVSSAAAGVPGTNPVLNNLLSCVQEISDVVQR
Summary of the method: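 Panel of 327 recombinant human kinases in radiometric activity assays, each screened in duplicate at a single inhibitor concentration; percent activity remaining relative to vehicle control, percent inhibition taken as 100 minus activity remaining.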

U2OS = assay: Inhibition of autophagy in human U2OS cells assessed as BafA1-induced LC3B-II accumulation upto 5 uM preincubated with compound for 3 hrs followed by BafA1 induction and measured after 1 hr by immunoblotting analysis; format: functional, cell-based; details: time 4.0 hrs
[11] = molecular target: Bone morphogenetic protein receptor type-1B (Homo sapiens) (UniProt O00238); assay: Inhibition of human recombinant BMPR1B at 40 nM in presence of ATP by radiometric assay relative to control
Chain of Bone morphogenetic protein receptor type-1B (Homo sapiens) (O00238 whole entry): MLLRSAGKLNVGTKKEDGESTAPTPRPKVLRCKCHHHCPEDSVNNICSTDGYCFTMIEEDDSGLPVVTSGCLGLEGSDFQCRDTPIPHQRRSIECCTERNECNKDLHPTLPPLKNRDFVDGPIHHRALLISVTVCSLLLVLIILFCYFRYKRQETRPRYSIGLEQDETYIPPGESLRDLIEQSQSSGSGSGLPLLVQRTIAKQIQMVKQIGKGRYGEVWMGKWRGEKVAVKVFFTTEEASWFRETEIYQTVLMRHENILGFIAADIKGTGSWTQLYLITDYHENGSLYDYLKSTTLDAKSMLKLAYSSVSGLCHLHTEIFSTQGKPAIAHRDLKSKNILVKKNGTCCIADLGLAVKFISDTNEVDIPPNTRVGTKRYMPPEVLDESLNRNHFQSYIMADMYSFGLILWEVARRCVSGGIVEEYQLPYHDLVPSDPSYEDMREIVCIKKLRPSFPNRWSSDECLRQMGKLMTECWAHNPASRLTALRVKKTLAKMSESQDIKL
Summary of the method: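 Part of a radiometric in vitro activity panel of 327 recombinant human kinases. Each kinase was tested in duplicate at one inhibitor concentration. Activity remaining was expressed as a percentage of the vehicle control, and percent inhibition was taken as 100 minus that value.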

Molecule `CNC(=O)c1ccccc1Oc1nc(Nc2cc(OC)c(OC)c(OC)c2)ncc1Br` has a fold change (FC) [1] of 0, a fold change (FC) [2] of 0.11 and an inhibition [3] of 5%.

`CC(C)[C@H](NC(=O)c1cc(-c2cnn3cc(-c4ccc(OCCN5CCCCC5)cc4)cnc23)cs1)C(F)(F)F` gave an inhibition [4] of 0%, an inhibition [5] of 34% and an inhibition [6] of 8%. It also gave an inhibition [7] of 1%, an inhibition [8] of 6% and an inhibition [9] of 34%.

In the case of `O=C(N[C@@H](C1CC1)C(F)(F)F)c1cc(-c2cnn3cc(-c4ccc(F)cc4)cnc23)cs1`, the inhibition [10] is reported as 7%, the inhibition (U2OS) is reported as “Active” and the inhibition [11] is reported as 0%.
